Most compounds without a hit are left out; they make up all but 9.2% or so of the library.
Lmaj promast – reduces viability of Leishmania major promastigotes; 200,000 compounds, 9% hits; inhibition, % at 10 µM; resazurin fluorescence viability; AID 1063; in the data active = inhibition above about 50%;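 also: promastigotes grown with compound for 44 hours at 28 °C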
Dynein cargo inh – dynein cargo transport inhibition; 3617.4 mouse cells, GR-EGFP nuclear translocation imaging; test concentration mostly 20 µM; stimulated with dexamethasone, 1 µM; hits give low values; z-score, hits read low; 220,000 compounds, 0.47% hits; AID 1381;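 active = plate z-score of nuclear minus cytoplasmic receptor signal below a set negative limit, without overly bright fluorescence or cell loss, cut at about -3.5 in these data, passing the limit was not always enough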;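 also: z-score of nuclear minus cytoplasmic ring GR-EGFP intensity difference per well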
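medium = tetracycline-free induction medium containing charcoal-stripped FBS | probe or stimulus = dexamethasone, 1.0 µM final | timing = 48 h induction, then 1 h compound, then 30 min agonist, 37 °C | detection = automated 10x imaging of fixed Hoechst-stained cells | read-out basis = nuclear versus cytoplasmic GR-EGFP signal, averaged per well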
Autophagy HCS – alters autophagy in cells | MEF GFP-LC3 puncta imaging; test concentration mostly 10 µM | calls only at 10 µM (by protocol) | 190,000 compounds, 0.98% hits;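 active = percentage of spot-positive cells more than 3 SD above its plate mean, without a fluorescence outlier flag or 80% toxicity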;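 also: spot-positive cell cutoff set from DMSO-treated cells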
PTEN del growth – suppresses growth of cells with PTEN deletion | HCT116 PTEN-null viability, CellTiter-Glo, 60 h; hits give low values | viability, % at 10 µM | 140,000 compounds, 1.2% hits;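 active = viability at or below a set limit, 4 SD under the median of all tested compounds, cut at about 3.7% in these data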;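 also: PTEN knockout HCT116 line with beta catenin targeted HCT116 as companion control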
HCT116 bCat-KO – beta-catenin-lacking colon tumor cell growth suppression; HCT116 beta-catenin knockout viability, CellTiter-Glo, 60 h; hits give low values; viability, % at 10 µM; 140,000 compounds, 1.5% hits; AID 818;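 active = viability at or under a set limit, the compound median less 4 SD, cut at about 6% in these data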;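 also: 0% = Hyamine 1622 control at 20 µM and 100% = untreated cell control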
* hit, by the source's call; i = inactive; / = not tested or not shown; + = active, no number.

SMILES | Lmaj promast | Dynein cargo inh | Autophagy HCS | PTEN del growth | HCT116 bCat-KO
O=S(=O)(NC1=NCCC1)c1cccc(NS(=O)(=O)c2ccc(OC(F)(F)F)cc2)c1 | 54* | 0.63 | i | 96 | 88
COCCNC(=O)C(=O)N/N=C/c1cccs1 | -7 | 0.94 | i | / | /
CCC(=O)NC(c1ccc(OC)cc1)c1c(O)ccc2ccccc12 (stereo not drawn) | 99* | 1.1 | i | / | /
Clc1ccc(OCCN2CCN(c3ncnc4sccc34)CC2)cc1 | -5 | 1.5 | i | 97 | 90
CC(OC(=O)c1snc(C(=O)NC2CCCCC2)c1N)C(=O)NC1CCCCC1 (stereo not drawn) | -4 | 1.8 | i | 82 | 88
COc1ccc(N2CCC(CNC(=O)Nc3cccc(OC)c3)C2)cc1 (stereo not drawn) | 4 | -0.33 | i | 81 | 80
O=C(C1=C[C@H](C2CC2)C[C@H](OCc2ccc(CO)cc2)O1)N1CCN(Cc2ccc3c(c2)OCO3)CC1 | 31 | -0.8 | i | / | /
CC1CC(C)CN(C(=S)Nc2ccc(SC(F)F)cc2)C1 (stereo not drawn) | 73* | 0.96 | i | 80 | 84
O=C(OCCN1CCCC1=O)c1cc(F)c(F)c(F)c1F | -2 | -0.25 | i | 100 | 96
COCCNC(=O)NC12CC3(C)CC(C)(CC(C)(C3)C1)C2 | 12 | -1.2 | i | / | /
CC1CCCCC1NC(=O)NC(=O)CCl (stereo not drawn) | 98* | -2.5 | i | 30 | 35
COc1ccc(-c2cnnn2-c2ccc(NC(=O)c3ccc(S(=O)(=O)N4CCCCC4)cc3)cc2)cc1 | 99* | 2.2 | i | 75 | 81
O=C(CCc1ccc(Oc2cc([N+](=O)[O-])cc([N+](=O)[O-])c2)cc1)Nc1cccc(Cl)c1 | 100* | 1.2 | i | 81 | 85
Cc1ccc(N(CCC#N)C(=O)CN2C(=O)NC(Cc3ccccc3)C2=O)cc1 (stereo not drawn) | -7 | -0.88 | i | / | /
O=C1CN(C(=O)COC(=O)CNS(=O)(=O)/C=C/c2ccccc2)c2ccccc2N1 | -1 | 1.2 | i | / | /
CC(/C=C/c1ccccc1)=N/NC(=O)c1cccc(Br)c1 | 72* | 0.11 | i | / | /
Cc1ccc(-c2ccc(C3C(C#N)=C(N)Oc4n[nH]c(C)c43)o2)cc1 (stereo not drawn) | 101* | 0.99 | i | 59 | 32
O=C(COC(=O)CCc1ccc(S(=O)(=O)N2CCOCC2)cc1)NC(=O)NC1CCCCC1 | -1 | 0.42 | i | / | /
Cc1cc(N2CCN(C)CC2)nc2ccc(NC(=O)c3cccnc3Cl)cc12 | 99* | -0.85 | i | 80 | 79
CC(=O)CSc1nc2ccc(Nc3nc(N4CCOCC4)nc(N4CCOCC4)n3)cc2s1 | 64* | 0.44 | i | 6 | 8
CCC(C)NC(=O)CSc1nc2c(sc3ccccc32)c(=O)n1CCCN1CCOCC1 (stereo not drawn) | 20 | 0.49 | i | 66 | 74
CN(Cc1ccccc1)C(=O)COc1ccc(Br)cc1Cl | / | -0.14 | / | / | /
COc1ccc(CCCNC(=O)CC#N)cc1OC | -6 | 0.15 | i | 107 | 96
COc1ccc(C)cc1Nc1cc(C)nc2ncnn12 | -5 | -0.81 | i | 100 | 93
Cc1cc(NC(=O)c2ccc(S(=O)(=O)N3CCOCC3)cc2)nc2c1c(=O)oc1ccccc12 | 24 | 0.049 | i | 81 | 96
SMILES | Lmaj promast | Dynein cargo inh | Autophagy HCS | PTEN del growth | HCT116 bCat-KO
N=c1c(-c2nc3ccccc3[nH]2)cc(C(=O)c2ccco2)nn1-c1ccccc1 | 100* | -0.87 | i | 60 | 57
CCN(CC(=O)NC1CCS(=O)(=O)C1)c1ccc(S(C)(=O)=O)cc1[N+](=O)[O-] (stereo not drawn) | -3 | -0.89 | + | 98 | 106
C=CCOC(=O)C1=C(C)NC(C)=C(C(=O)OCC=C)C1/C=C/c1ccccc1 | 100* | -0.74 | i | 46 | 54
CCN(CC)S(=O)(=O)c1ccc(C)c(NC(=S)N2CCN(C/C=C/c3ccccc3)CC2)c1 | 60* | -0.64 | i | / | /
N#C/C(=C\c1cn(Cc2ccc(F)cc2)c2ccccc12)C(=O)NCc1ccco1 | 13 | -0.26 | + | 95 | 94
CCOc1cc(NS(=O)(=O)c2ccc(OC)cc2)c(OCC)cc1NC(=O)c1ccco1 | 2 | -0.46 | i | 97 | 91
CCS(=O)(=O)N1CCN(CC2CC3C=CC2C3)CC1 (stereo not drawn) | 93* | 1.3 | i | 99 | 97
COc1cc(CNCCc2ccc(S(N)(=O)=O)cc2)ccc1OCc1ccc(Cl)cc1 | 100* | -0.24 | i | 0.6* | 0.6*
Cc1cc(C)c2nc(NC(=O)c3cccc(S(=O)(=O)N4CCc5ccccc54)c3)sc2c1 | 17 | 0.28 | i | 72 | 77
COc1cc(CNC(C)(C)CO)ccc1OCC(=O)Nc1ccc(Br)cc1 | 101* | 0.65 | i | 60 | 66

High-throughput results as filed in PubChem.
